Shown are actives, neighbours in structure and some others; about 1.9% of the full set was active somewhere.
Rin1 Abl inh = human Rin1-Abl interaction inhibition; P00519+Q13671; TR-FRET Rin1/Abl binding, biochemical; inhibition, % at 7.35 µM; hit rate 0.4% among 360,000; in the data active = inhibition above about 5%, passing the limit was not always enough
LEDGF integ inh = blocks HIV-1 LEDGF/p75-dependent DNA integration | inhibition, % at 3.7 µM | hit rate 0.64% among 370,000 | TR-FRET IN-LEDGF/p75 DNA integration, Eu/Cy5;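 active = inhibition above the screen-wide mean plus 3 SD, cut at about 13% in these data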;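 also: signal is the Cy5 over europium emission ratio at 671 and 618 nm; 0% = plate median of compound wells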
MBD2 inh = blocks human MBD2 binding to methylated DNA; Q9UBB5; TR-FRET, MBD2 binding to methylated oligonucleotide; inhibition, % at 4.4 µM; hit rate 0.31% among 370,000; AID 686964; in the data active = inhibition above about 13%
TDP2 inh = TDP2 (human) inhibition, absorbance primary screen | recombinant TDP2, T5PNP hydrolysis, p-nitrophenol absorbance 415 nm | inhibition, % at 12.8 µM | hit rate 0.34% among 370,000;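 active = inhibition above the mean of all tested compounds plus 3 SD, set per campaign, cut at about 25% in these data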;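 also: 0% = DMSO with enzyme and 100% = buffer with substrate but no TDP2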
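Material: recombinant human TDP2; quantity: TDP2 enzyme at 120 nM final; medium: Tris-HCl pH 7.5 with MgCl2; compound: single concentration, 12.8 µM nominal, with 1% DMSO; incubation: 2 h enzyme incubation at 37 °C; signal: epi absorbance; measure: percent inhibition; benchmarks: high control without enzyme, low control DMSO plus TDP2; repeats: singlicate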
UHRF1 MBD2 ctr = UHRF1 methyl-DNA binding inhibition | hit rate 0.75% among 370,000 | inhibition, % at 4.4 µM | UHRF1 binding to methylated oligo, TR-FRET | AID 687016; in the data active = inhibition above about 21%;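 also: UHRF1 SRA domain binding a hemimethylated CpG hairpin DNA probe; 0% = median of test compound wells and 100% = reference inhibitor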
Target sequence (Q96T88 whole entry, looked up, the tested form may be a part): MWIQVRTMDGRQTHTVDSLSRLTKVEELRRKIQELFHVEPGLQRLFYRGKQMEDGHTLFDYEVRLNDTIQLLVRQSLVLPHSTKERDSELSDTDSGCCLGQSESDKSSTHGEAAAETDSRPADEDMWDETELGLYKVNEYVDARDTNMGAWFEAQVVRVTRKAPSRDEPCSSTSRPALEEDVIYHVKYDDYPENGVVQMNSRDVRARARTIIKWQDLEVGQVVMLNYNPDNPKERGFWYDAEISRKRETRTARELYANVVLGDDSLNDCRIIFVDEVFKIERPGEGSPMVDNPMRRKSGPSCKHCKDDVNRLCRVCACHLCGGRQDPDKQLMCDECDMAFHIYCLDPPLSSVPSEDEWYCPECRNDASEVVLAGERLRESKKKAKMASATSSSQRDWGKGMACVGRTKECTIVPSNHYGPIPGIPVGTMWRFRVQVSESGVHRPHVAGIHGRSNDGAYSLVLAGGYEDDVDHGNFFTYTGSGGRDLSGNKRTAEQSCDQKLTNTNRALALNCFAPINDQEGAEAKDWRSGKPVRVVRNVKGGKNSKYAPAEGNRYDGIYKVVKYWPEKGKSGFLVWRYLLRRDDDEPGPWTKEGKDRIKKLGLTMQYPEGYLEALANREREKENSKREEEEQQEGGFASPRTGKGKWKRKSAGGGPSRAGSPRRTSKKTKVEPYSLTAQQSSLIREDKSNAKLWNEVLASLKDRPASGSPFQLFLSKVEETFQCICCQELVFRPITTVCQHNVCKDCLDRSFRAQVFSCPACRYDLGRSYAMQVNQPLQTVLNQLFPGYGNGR
The depositor's hits bear a star.

C/C(=N\Nc1nc2ccccc2[nH]1)c1ccc(N2CCOCC2)cc1 was read as Rin1 Abl inh -7, LEDGF integ inh 0, MBD2 inh 3, TDP2 inh 6 and UHRF1 MBD2 ctr 33*.
Screening COc1cccc2c1C(=O)C=C(C)C2=O returned Rin1 Abl inh -1, LEDGF integ inh -3, MBD2 inh 2, TDP2 inh 0 and UHRF1 MBD2 ctr 0.
`O=C(Cc1cccc(NC(=O)C2CCN(C(=O)C3CC3)CC2)c1)Nc1cccc(C(=O)N2CCOCC2)c1` gave Rin1 Abl inh 2, LEDGF integ inh 3, MBD2 inh -7, TDP2 inh 15 and UHRF1 MBD2 ctr -2.
Screening Nc1[nH]c(C(=O)c2ccccc2)c(-c2ccccc2[N+](=O)[O-])c1C(=O)NCCc1c[nH]c2ccccc12 returned LEDGF integ inh 0, MBD2 inh 1, TDP2 inh 0 and UHRF1 MBD2 ctr 1.
`Cc1ccc(-c2cc(C(=O)N3CCOCC3)c3ccccc3n2)cc1` gave Rin1 Abl inh 2, LEDGF integ inh -2, MBD2 inh -4, TDP2 inh 9 and UHRF1 MBD2 ctr 27*.
`C#CCOCCOCCOCCNc1nc(N2CCN(C(=O)CCCCCCCCCCNC(=O)Cn3cc(CCCCCN)nn3)CC2)nc(N2CCN(C(=O)CCCCCCCCCCNC(=O)Cn3cc(CCCCCN)nn3)CC2)n1` gave Rin1 Abl inh 13*.
Brc1ccc2nc(-c3ccco3)c(CC3CCCCC3)n2c1 was read as Rin1 Abl inh -13, LEDGF integ inh 16*, MBD2 inh 0, TDP2 inh 5 and UHRF1 MBD2 ctr 12.
Screening O=S(=O)(c1ccc(Br)cc1)N1CCCN(Cc2cccc(F)c2)CC1 returned Rin1 Abl inh 0, LEDGF integ inh 0, MBD2 inh -3, TDP2 inh -2 and UHRF1 MBD2 ctr 62*.
For Fc1ccc(Cn2nnnc2CN2CCN(C3CCCCC3)CC2)cc1 the results were Rin1 Abl inh 2, LEDGF integ inh 0, MBD2 inh -4, TDP2 inh -4 and UHRF1 MBD2 ctr 48*.
Screening CCOC(=O)[C@]12CCCC=C1N(CCCOC)C(=O)[C@@H]2CC(=O)NCCCCc1ccccc1 returned LEDGF integ inh 3, MBD2 inh -6, TDP2 inh 1 and UHRF1 MBD2 ctr -2.
Screening CCC(=O)C1CCCN(C(=O)c2cccc(OC3CCN(S(C)(=O)=O)CC3)c2)C1 (configuration not stated) returned Rin1 Abl inh 2.
Screening O=C(CCS(=O)(=O)c1ccc(F)cc1)Nc1nc(-c2ccccn2)cs1 returned Rin1 Abl inh 3, LEDGF integ inh -1, MBD2 inh 5, TDP2 inh -1 and UHRF1 MBD2 ctr 21*.
O=c1[nH]c(CN2CCc3ccccc3C2)nc2ccccc12 was read as Rin1 Abl inh -1, LEDGF integ inh 4, MBD2 inh -3, TDP2 inh 18 and UHRF1 MBD2 ctr -9.
For COC(=O)c1ccc(S(=O)(=O)N2CCC(NC(=O)CCC3CCCC3)CC2)cc1 the results were LEDGF integ inh -1, MBD2 inh 2, TDP2 inh 11 and UHRF1 MBD2 ctr 3.
Screening O=C(OCc1cn(Cc2cc(F)cc(F)c2)nn1)N1CCOCC1 returned LEDGF integ inh 3, MBD2 inh 7, TDP2 inh 9 and UHRF1 MBD2 ctr 3.
For CC1CCN(C(=S)NC(=O)c2ccccc2)CC1 the results were Rin1 Abl inh 1, LEDGF integ inh -1, MBD2 inh -4, TDP2 inh -14 and UHRF1 MBD2 ctr 38*.
`CCn1c(=O)cc(OCC(=O)N2CCCC2)c2ccccc21` gave Rin1 Abl inh 9.0*, LEDGF integ inh -4, MBD2 inh 3, TDP2 inh -5 and UHRF1 MBD2 ctr 2.
Screening COC(=O)c1ccc(Cn2cnc3cnccc32)cc1 returned Rin1 Abl inh 4, LEDGF integ inh -4, MBD2 inh 0, TDP2 inh 4 and UHRF1 MBD2 ctr 25*.
Screening Cc1ccc(C(=O)OCC(=O)N2CCCCCC2)c(O)c1 returned Rin1 Abl inh 2, LEDGF integ inh -5, MBD2 inh 2, TDP2 inh 6 and UHRF1 MBD2 ctr 29*.
`COc1cccc2c1C(=O)c1c(O)c3c(c(O)c1C2=O)C[C@@](O)(C(=O)CO)C[C@@H]3OC1CC(N)C(O)C(C)O1` (some centres not stated) gave Rin1 Abl inh -10, LEDGF integ inh 4, MBD2 inh 112*, TDP2 inh 5 and UHRF1 MBD2 ctr 95*.
For COc1ccc(CN2CCNC(=O)C2CC(=O)N(C)CC2CCOCC2)cc1C (configuration not stated) the results were Rin1 Abl inh -1, LEDGF integ inh 3, MBD2 inh 0, TDP2 inh -2 and UHRF1 MBD2 ctr 31*.
For CNc1cccccc1=S the results were Rin1 Abl inh 2, LEDGF integ inh 23*, MBD2 inh 8, TDP2 inh 9 and UHRF1 MBD2 ctr 15.
For CCN=C1S/C(=C/c2cc(C)n(-c3ccc(Cl)cc3F)c2C)C(=O)N1CC the results were LEDGF integ inh 3, MBD2 inh 7, TDP2 inh -1 and UHRF1 MBD2 ctr 3.
CC(C)(C)C(=O)NC1CCCCN(Cc2ccc(Cl)cc2)C1=O (configuration not stated) was read as LEDGF integ inh 2, MBD2 inh -3, TDP2 inh 4 and UHRF1 MBD2 ctr -2.
For CCn1c(=O)cc(SCC(=O)NCCCN2CCN(c3ccc(F)cc3)CC2)c2ccccc21 the results were Rin1 Abl inh -77, LEDGF integ inh -1, MBD2 inh -2, TDP2 inh 12 and UHRF1 MBD2 ctr 21*.
For C/C(=N\Nc1ccc(C(F)(F)F)cn1)c1ccncc1 the results were Rin1 Abl inh -5, LEDGF integ inh 5, MBD2 inh 10, TDP2 inh 6 and UHRF1 MBD2 ctr 22*.
O=C(NCc1ccccc1F)C1C2C=CC3(CN(Cc4ccccc4)C(=O)C13)O2 (configuration not stated) was read as LEDGF integ inh -3, MBD2 inh -2, TDP2 inh -7 and UHRF1 MBD2 ctr 0.
For N#C/C(=C\c1ccc(O)c([N+](=O)[O-])c1)c1nc2ccccc2s1 the results were Rin1 Abl inh -2, LEDGF integ inh 2, MBD2 inh 0, TDP2 inh -11 and UHRF1 MBD2 ctr 26*.
`O=c1[nH][nH]c2c1[C@@H](c1ccc(F)cc1)O[C@H](CCc1ccccc1)C2` gave LEDGF integ inh 3, MBD2 inh -6, TDP2 inh -3 and UHRF1 MBD2 ctr 29*.
For COc1ccc2c(c1)c(=O)oc1cc(OCC(=O)N3CCc4ccccc4C3)ccc12 the results were Rin1 Abl inh 3, LEDGF integ inh 9, MBD2 inh 21*, TDP2 inh 9 and UHRF1 MBD2 ctr 39*.
CN(C)[C@H]1CCN(c2ccc3c(c2)O[C@H]2CCN(C2)S3(=O)=O)C1 was read as LEDGF integ inh -3, MBD2 inh -2, TDP2 inh -12 and UHRF1 MBD2 ctr 1.
COCCCNc1nc2cc(OC)c(OC)cc2c2nc(-c3ccccc3)nn12 was read as Rin1 Abl inh -2, LEDGF integ inh -1, MBD2 inh 3, TDP2 inh 10 and UHRF1 MBD2 ctr 1.
`CCc1ccc(NC(=S)Nc2cc(C(=O)O)ccc2N2CC3CC(C2)c2cccc(=O)n2C3)cc1` (configuration not stated) gave Rin1 Abl inh -1, LEDGF integ inh -1, MBD2 inh -6, TDP2 inh 9 and UHRF1 MBD2 ctr -1.
